Bioassay records deposited in PubChem BioAssay by Sanford-Burnham Center for Chemical Genomics.
The list is not random: actives were taken first. Their share in the collection is about 2%.
DNMT1 inh – blocks human DNA methyltransferase DNMT1. P26358. DNMT1 molecular beacon, Hinp1I cleavage, fluorescence. inhibition (reported as % activation of signal), % at 10 µM. 360,000 compounds, 0.83% hits; in the data active = inhibition above about 50%
Scp1 inh – blocks human Scp-1 phosphatase activity; inhibition, % at 20 µM; 340,000 compounds, 0.88% hits; Recombinant Scp1, phosphopeptide, malachite green phosphate absorbance;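 active = inhibition above about 50% at 20 µM, limit read from the data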;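 note: plate controls were DMSO wells with enzyme for no effect and wells lacking enzyme for full effect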
Target sequence (Q9GZU7 76-261 limits assumed): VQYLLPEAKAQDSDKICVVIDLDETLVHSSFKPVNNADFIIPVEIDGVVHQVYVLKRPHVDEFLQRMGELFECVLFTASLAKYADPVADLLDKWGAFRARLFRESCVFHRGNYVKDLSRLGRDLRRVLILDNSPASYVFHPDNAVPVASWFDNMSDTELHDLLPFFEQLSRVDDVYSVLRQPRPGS
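assay system = SCP-1 phosphatase catalytic domain, residues 76-261 | buffer or medium = 50 mM Tris acetate pH 5.5, 0.005% Tween-20, 10 mM MgCl2 | incubation = enzyme reaction 45 min at room temperature, colour 5 min, stabilisation 30 min | signal = Phosphate-binding colour reagent, absorbance read at 630 nm | measure = % inhibition at 20 µM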
CSN deneddyl inh – inhibitors of human CSN-mediated cullin deneddylation; Q92905; 360,000 compounds, 0.38% hits; inhibition, % at 12.5 µM; Purified CSN, SCF-Nedd8-OG deneddylation, fluorescence polarization;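 active = pattern-corrected inhibition above about 35%, with an unprinted fluorescence ratio check between 0.5 and 1.5, limit read from the data, passing the limit was not always enough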;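 note: 0% = enzyme with substrate and 100% = substrate without enzyme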
Target sequence (Q92905 whole entry, looked up, one chain of several): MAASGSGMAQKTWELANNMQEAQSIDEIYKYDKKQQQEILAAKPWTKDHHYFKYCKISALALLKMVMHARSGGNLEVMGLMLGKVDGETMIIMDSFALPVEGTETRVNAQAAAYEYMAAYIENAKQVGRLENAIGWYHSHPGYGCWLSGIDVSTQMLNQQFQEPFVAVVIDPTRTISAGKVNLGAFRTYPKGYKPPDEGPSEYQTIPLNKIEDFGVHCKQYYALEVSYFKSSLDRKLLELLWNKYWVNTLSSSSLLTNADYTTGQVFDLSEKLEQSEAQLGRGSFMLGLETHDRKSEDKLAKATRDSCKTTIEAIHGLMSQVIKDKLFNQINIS
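assay system = purified human Csn5 enzyme expressed in HEK293T cells | amount = 0.24 nM enzyme | buffer or medium = Tris/NaCl/DTT buffer, pH 7.5 | reagent = 10 nM SCFSkp2-Nedd8OG | compound = one concentration, 12.5 µM, 0.25% DMSO | times = 90 min reaction at room temperature | signal = FP | read-out basis = % inhibition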
SUMO1 PPI mod – alters human SUMO1 binding to SIM partners. P63165. AID 602429. inhibition, % at 20 µM. SUMO1 binding to a labelled peptide, TR-FRET, 1 h. 360,000 compounds, 0.33% hits; in the data active = inhibition above about 37%
STEP inh – STEP (human) phosphatase inhibition | inhibition, % at 20 µM | 360,000 compounds, 0.25% hits | recombinant STEP, OMFP fluorogenic substrate, fluorescence | P54829;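 active = inhibition at 20 µM, scaled per plate between control wells, above about 37%, limit read from the data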;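 note: 0% = DMSO with enzyme and substrate and 100% = substrate only without enzyme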
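material = STEP tyrosine phosphatase | reagent = fluorogenic phosphatase substrate OMFP at 25 µM final | doses = single compound dose of 20 µM, 1% DMSO final | schedule = 20 min reaction, room temperature, in the dark | measured by = fluorescence, 480/540 nm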
LMPTP block – blocks human LMPTP phosphatase; recombinant LMPTP-A, OMFP fluorogenic substrate, fluorescence intensity; 360,000 compounds, 0.22% hits; P24666; inhibition, % at 20 µM;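 active = compounds that cut the enzyme signal by at least half of the control window in the single-dose screen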;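 note: plate controls were DMSO wells with enzyme plus substrate for no effect and substrate without enzyme for full effect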
Target sequence (P24666 whole entry, looked up): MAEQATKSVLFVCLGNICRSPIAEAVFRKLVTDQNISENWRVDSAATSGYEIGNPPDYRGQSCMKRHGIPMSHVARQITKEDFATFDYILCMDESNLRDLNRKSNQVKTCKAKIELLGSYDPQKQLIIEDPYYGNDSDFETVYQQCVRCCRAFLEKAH
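Test system – LMPTP-A phosphatase enzyme · Quantity – 0.625 nM LMPTP-A final · Reagent – OMFP substrate, 400 µM final · Dosing – one test concentration per compound, 20 µM, with 3% DMSO overall · Timing – 50 min enzyme reaction at room temperature, protected from light · Detection – fluorescence intensity · Controls – substrate-only low control, DMSO enzyme-plus-substrate high control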
DNMT1 interf DR – beacon fluorescence artifact, dose response counter-screen; IC50, µM; 200 tested, under 10 active; molecular beacon fluorescence, spectral interference counter-screen; shares compounds with DNMT1 inh; AID 602382
DNMT1 inh conf – confirmation of human DNMT1 inhibitors. shares compounds with DNMT1 inh. DNMT1 molecular beacon HinP1I cleavage, fluorescence. inhibition, % at 10 µM. 2,300 compounds, 8% hits. AID 602385;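 active = average inhibition of at least 30% in the single-concentration confirmation test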
DNMT1 interf – shows spectral interference in the DNMT1 beacon assay; AID 602387; DNMT1 molecular beacon spectral interference counterscreen, fluorescence 485/520; activation (fluorescence interference), % at 10 µM; shares compounds with DNMT1 inh; 2,300 compounds, 1% hits;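 active = activation of at least 30% at 10 µM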;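 note: DNMT1 catalytic domain with a HinP1I cleavage step and a FAM/dabcyl DNA beacon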
STEP inh conf – confirmation of human STEP phosphatase inhibitors; shares compounds with STEP inh; recombinant STEP, OMFP fluorogenic substrate, fluorescence; inhibition, % at 20 µM; 520 compounds, 32% hits; AID 623866;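 note: 0% = enzyme with substrate plus DMSO and 100% = substrate without enzyme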
CSN deneddyl val – validation of inhibitors of human CSN-mediated cullin deneddylation; inhibition, % at 16.6 µM; shares compounds with CSN deneddyl inh; Csn5 deneddylation of SCF-Nedd8OG, fluorescence polarization, 90 min; 540 compounds, 62% hits; in the data active = inhibition above about 50%;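 note: 0% = DMSO with enzyme and 100% = no enzyme wells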
MMP-2 counter – MMP-2 (human) inhibition, counter-screen for CSN hits | shares compounds with CSN deneddyl inh | recombinant MMP-2, FRET substrate fluorescence, 60 min | inhibition, % at 16.6 µM | 540 compounds, 33% hits | AID 720655;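 active = corrected plate-normalized z-score of 5 or more, or -5 or less, or inhibition of 15% or more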;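 note: plate controls were DMSO wells with enzyme for no effect and buffer wells lacking MMP-2 for full effect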
Thrombin cntr – blocks bovine thrombin in a CSN deneddylation counter-screen | AID 720656 | shares compounds with CSN deneddyl inh | inhibition, % at 16.6 µM | 540 compounds, 49% hits | bovine thrombin cleavage of Ub4-pepOG, fluorescence polarization;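 active = inhibition at or above a set limit, with a fluorescence interference ratio between 0.5 and a set maximum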
Numbers without * were called inactive; . = no result shown. Unless noted, the rule behind the calls is not given here.

SMILES | DNMT1 inh | Scp1 inh | CSN deneddyl inh | SUMO1 PPI mod | STEP inh | LMPTP block | DNMT1 interf DR | DNMT1 inh conf | DNMT1 interf | CSN deneddyl val | MMP-2 counter | Thrombin cntr | others
COc1cc(NS(=O)(=O)c2ccc(NC(=S)NC(=O)/C=C/c3ccco3)cc2)ncn1 | 98* | 49 | 49* | 48* | 5 | 5 | >99 | 82* | -3 | 61* | 23* | 22*
O=C1C(=O)c2c(ccc3ccccc23)-c2ccccc21 | 108* | 101* | 40* | 61* | 16 | 43 | >99 | 28 | -10 | 84* | 14 | -27
O=C(CCCN1C(=O)/C(=C/c2ccco2)SC1=S)Nc1ccccc1C(=O)O | 86* | 69* | 39* | 75* | 48* | 19 | . | 1 | -2 | 83* | 25* | 32*
Cc1cccc(NC(=O)CCc2nc3sc4c(c3c(=O)[nH]2)CCCC4)c1 | 4 | 4 | -2 | 0 | -2 | 0 | . | . | . | . | . | .
CC1CCCN(CC(O)COc2ccc(S(=O)(=O)N3CCCC3)cc2[N+](=O)[O-])C1 (stereo not drawn) | -3 | 7 | 1 | -12 | 0 | -2 | . | . | . | . | . | .
CNc1ccc(Br)cc(C(=O)/C=C/c2ccc3c(c2)OCO3)c1=O | 65* | 15 | 44* | 25 | 1 | 41 | . | 1 | 1 | 71* | -1 | 20*
COc1ccc(OC)c(N2C(=O)[C@@H]3C(c4ccccc4Cl)=NO[C@@H]3C2=O)c1 | 114* | 48 | 40* | 13 | 55* | 27 | >99 | 60* | 2 | 69* | 12 | 7 | STEP inh conf=80*
CC(NC(=O)OCc1ccccc1)c1ccccc1 (stereo not drawn) | -1 | -11 | 4 | -4 | 0 | 0 | . | . | . | . | . | .
Nc1nonc1-n1nnc(C(=O)N/N=C/c2ccc(Cl)cc2Cl)c1CN1CCCCC1 | 14 | 1 | 4 | 4 | -1 | -2 | . | . | . | . | . | .
O=C(O)c1ccc(-n2cccc2/C=C2/NC(=O)N(c3ccccc3)C2=O)cc1 | 93* | 89* | 36* | 89* | 73* | 26 | >99 | 83* | -3 | 71* | 20* | -21
NC(=O)C1(C(N)=O)OC1c1ccc(Cl)c(Cl)c1 (stereo not drawn) | 0 | -8 | 6 | 4 | -1 | -2 | . | . | . | . | . | .
CCCCCOC(=O)c1c(N)n(CCOC)c2nc3ccccc3nc12 | -15 | 0 | -3 | 5 | 2 | 1 | . | . | . | . | . | .
O=[N+]([O-])c1ccc(/C=C/C2=NN(c3ccccc3)C(c3ccco3)C2)o1 (stereo not drawn) | 75* | 79* | 62* | -16 | 5 | 10 | . | 2 | 5 | 42 | -3 | 21*
COC(=O)c1cn(C(=O)c2cc(Br)ccc2Cl)c2ccccc12 | -4 | -12 | -4 | 2 | 4 | 2 | . | . | . | . | . | .
O=C(O)CSc1cc(C(=O)c2ccccc2O)cn2c(=O)c3c4c(sc3nc12)CCCC4 | 73* | 66* | 43* | 35 | 96* | 34 | >99 | 61* | 0 | 31 | 42* | -21
CN(C(=O)CN(c1ccccc1)S(=O)(=O)c1ccc(F)cc1)C1CCS(=O)(=O)C1 (stereo not drawn) | 0 | -2 | -1 | -4 | -1 | 0 | . | . | . | . | . | .
O=C(CCN1C(=O)/C(=C/c2ccco2)SC1=S)Nc1ccc(O)cc1C(=O)O | 71* | 64* | 43* | 40* | 35 | 7 | . | 8 | -3 | 77* | 14 | 10
CN(C)c1ccc(C(=S)N2CCCC2)cc1Br | -1 | -6 | -4 | 3 | 1 | 0 | . | . | . | . | . | .
CCN1CCN(c2cc(N3CCN(C(=O)c4ccco4)CC3)c3c4c(onc24)-c2ccccc2C3=O)CC1 | -21 | 11 | -11 | 24 | 3 | 12 | . | . | . | . | . | .
Cc1ccc(NC(=O)CN2C(=O)S/C(=C/c3ccc(-c4cc(C(=O)O)ccc4C)o3)C2=O)cc1C | 111* | 73* | 64* | 26 | 10 | 23 | >99 | 118* | 0 | 76* | 18* | 3
Cc1cccc(NC(=O)c2cc(-c3ccccn3)nc3ccccc23)c1C | -5 | -2 | 3 | -12 | -3 | 2 | . | . | . | . | . | .
N#Cc1c(NC(=O)CSc2ncnc3sccc23)oc(-c2ccco2)c1-c1ccco1 | 92* | -1 | 51* | 39 | 2 | 12 | . | 5 | 2 | 64* | 9 | 7
O=C(O)CN1C(=O)/C(=C/c2ccc(SCc3ccccc3)o2)SC1=S | 76* | 59* | 87* | 4 | 12 | 9 | . | 20 | 8 | 88* | 13 | 96*
C[n+]1cccc2c(Br)ccc([O-])c21 | 84* | -15 | 45* | 49* | 17 | 53* | . | -1 | 2 | 103* | 4 | -10
CCCCn1c(NS(=O)(=O)c2ccc(C)cc2)c(S(=O)(=O)c2ccccc2)c2nc3ccccc3nc21 | 55* | -17 | 69* | 50* | 3 | 25 | . | 2 | -6 | 101* | 5 | -34
O=C(O)c1ccc(-n2cccc2/C=C2/SC(=O)N(CC(=O)N3CCCC3)C2=O)cc1 | 91* | 76* | 43* | 81* | 93* | 18 | >99 | 81* | -4 | . | 31* | 11
CCc1cc(=O)oc2cc(C)c(CN3CCCC3)c(O)c12 | 87* | 7 | 37* | 39 | 3 | 8 | . | 4 | 1 | 89* | 11 | 4
CC(C)N1CCc2c(sc(NC(=O)c3nc4ccccc4s3)c2C(N)=O)C1 | -7 | -9 | 17 | -12 | 10 | 5 | . | . | . | . | . | .
